Activity calls are given as the source filed them. The rule behind the calls is not given here.
Columns and labels:
[1] = system: BGC-823; test: Induction of NO release in human BGC823 cells at 100 uM incubated for 1 hr by Griess assay; type: functional
Method in brief: (§1)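 Cells exposed to 100 μM compound; the methods give 150 min, the results text 1 h. Cell lysates mixed with Griess reagent 10 min at 37 °C, absorbance read at 540 nm. Nitrite quantified against a sodium nitrite standard curve; 0.4% DMSO-treated cells gave background. Mean ± SD of three independent experiments.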

[2] = system: Bel-7402; test: Induction of NO release in human Bel7402 cells at 100 uM incubated for 1 hr by Griess assay; type: functional; method in brief: as §1
[3] = system: L02; test: Induction of NO release in human L02 cells at 100 uM incubated for 1 hr by Griess assay; type: functional; method in brief: as §1
[4] = Antiproliferative activity against human BGC823 cells after 72 hrs by MTT assay; type: functional, cell-based; conditions: BGC-823, 72 h
Method in brief: (§2)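 Cells pre-incubated 24 h at 37 °C, 5% CO2, then exposed to compounds for 72 h. MTT (5 mg/mL solution) added for a further 4 h, formazan dissolved in DMSO, OD read at 570 nm. Negative reference 0.1% DMSO; evodiamine and 5-Fu as positive references. IC50 is the concentration inhibiting 50% of growth; mean ± SD of three independent experiments.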

[5] = system: A549; test: Antiproliferative activity against human A549 cells after 72 hrs by MTT assay; type: functional, cell-based; conditions: A549, 72 h; method in brief: as §2
[6] = Antiproliferative activity against human Bel7402 cells after 72 hrs by MTT assay; type: functional, cell-based; conditions: Bel-7402, 72 h; method in brief: as §2
[7] = Antiproliferative activity against human L02 cells after 72 hrs by MTT assay; type: cell-based; conditions: L02, 72 h; method in brief: as §2
[8] = Cell cycle arrest in human Bel7402 cells assessed as accumulation at G1 phase at 1 uM after 24 hrs by propidium iodide staining based flow cytometry (reference value: 43.13%); type: functional; conditions: Bel-7402
[9] = Cell cycle arrest in human Bel7402 cells assessed as accumulation at G1 phase at 2 uM after 24 hrs by propidium iodide staining based flow cytometry (reference value: 43.13%); type: functional; conditions: Bel-7402
[10] = Cell cycle arrest in human Bel7402 cells assessed as accumulation at G1 phase at 3 uM after 24 hrs by propidium iodide staining based flow cytometry (reference value: 43.13%); type: functional; conditions: Bel-7402
[11] = Cell cycle arrest in human Bel7402 cells assessed as accumulation at S phase at 1 uM after 24 hrs by propidium iodide staining based flow cytometry (reference value: 33.7%); type: functional; conditions: Bel-7402
[12] = Cell cycle arrest in human Bel7402 cells assessed as accumulation at S phase at 2 uM after 24 hrs by propidium iodide staining based flow cytometry (reference value: 33.7%); type: functional; conditions: Bel-7402
[13] = Cell cycle arrest in human Bel7402 cells assessed as accumulation at S phase at 3 uM after 24 hrs by propidium iodide staining based flow cytometry (reference value: 33.7%); type: functional; conditions: Bel-7402
[14] = Cell cycle arrest in human Bel7402 cells assessed as accumulation at G2 phase at 1 uM after 24 hrs by propidium iodide staining based flow cytometry (reference value: 23.17%); type: functional; conditions: Bel-7402
[15] = Cell cycle arrest in human Bel7402 cells assessed as accumulation at G2 phase at 2 uM after 24 hrs by propidium iodide staining based flow cytometry (reference value: 23.17%); type: functional; conditions: Bel-7402
[16] = Cell cycle arrest in human Bel7402 cells assessed as accumulation at G2 phase at 3 uM after 24 hrs by propidium iodide staining based flow cytometry (reference value: 23.17%); type: functional; conditions: Bel-7402
[17] = system: Bel-7402; test: Induction of mitochondrial membrane depolarization in human Bel7402 cells at 1 uM after 72 hrs by JC-1 staining based flow cytometry (reference value: 4.26%); type: functional
[18] = system: Bel-7402; test: Induction of apoptosis in human Bel7402 cells assessed as live cells at 1 uM after 72 hrs by Annexin V-FITC/propidium iodide staining based flow cytometry (reference value: 88.31%); type: functional
[19] = system: Bel-7402; test: Induction of apoptosis in human Bel7402 cells assessed as live cells at 2 uM after 72 hrs by Annexin V-FITC/propidium iodide staining based flow cytometry (reference value: 88.31%); type: functional
[20] = system: Bel-7402; test: Induction of apoptosis in human Bel7402 cells assessed as live cells at 3 uM after 72 hrs by Annexin V-FITC/propidium iodide staining based flow cytometry (reference value: 88.31%); type: functional
[21] = system: Bel-7402; test: Induction of apoptosis in human Bel7402 cells assessed as early apoptotic cells at 1 uM after 72 hrs by Annexin V-FITC/propidium iodide staining based flow cytometry (reference value: 6.66%); type: functional
[22] = system: Bel-7402; test: Induction of apoptosis in human Bel7402 cells assessed as early apoptotic cells at 2 uM after 72 hrs by Annexin V-FITC/propidium iodide staining based flow cytometry (reference value: 6.66%); type: functional
[23] = system: Bel-7402; test: Induction of apoptosis in human Bel7402 cells assessed as early apoptotic cells at 3 uM after 72 hrs by Annexin V-FITC/propidium iodide staining based flow cytometry (reference value: 6.66%); type: functional
[24] = system: Bel-7402; test: Induction of apoptosis in human Bel7402 cells assessed as late apoptotic cells at 1 uM after 72 hrs by Annexin V-FITC/propidium iodide staining based flow cytometry (reference value: 2.55%); type: functional
[25] = system: Bel-7402; test: Induction of apoptosis in human Bel7402 cells assessed as late apoptotic cells at 2 uM after 72 hrs by Annexin V-FITC/propidium iodide staining based flow cytometry (reference value: 2.55%); type: functional
[26] = system: Bel-7402; test: Induction of apoptosis in human Bel7402 cells assessed as late apoptotic cells at 3 uM after 72 hrs by Annexin V-FITC/propidium iodide staining based flow cytometry (reference value: 2.55%); type: functional
[27] = system: Bel-7402; test: Induction of apoptosis in human Bel7402 cells assessed as necrotic cells at 1 uM after 72 hrs by Annexin V-FITC/propidium iodide staining based flow cytometry (reference value: 2.48%); type: functional
[28] = system: Bel-7402; test: Induction of apoptosis in human Bel7402 cells assessed as necrotic cells at 2 uM after 72 hrs by Annexin V-FITC/propidium iodide staining based flow cytometry (reference value: 2.48%); type: functional
[29] = system: Bel-7402; test: Induction of apoptosis in human Bel7402 cells assessed as necrotic cells at 3 uM after 72 hrs by Annexin V-FITC/propidium iodide staining based flow cytometry (reference value: 2.48%); type: functional
[30] = system: Bel-7402; test: Induction of apoptosis in human Bel7402 cells after 72 hrs by Annexin V-FITC/propidium iodide staining based flow cytometry; type: functional, cell-based
[31] = system: Bel-7402; test: Induction of mitochondrial membrane depolarization in human Bel7402 cells at 2 uM after 72 hrs by JC-1 staining based flow cytometry (reference value: 4.26%); type: functional
[32] = system: Bel-7402; test: Induction of mitochondrial membrane depolarization in human Bel7402 cells at 3 uM after 72 hrs by JC-1 staining based flow cytometry (reference value: 4.26%); type: functional
[33] = system: Bel-7402; test: Induction of mitochondrial membrane depolarization in human Bel7402 cells after 72 hrs by JC-1 staining based flow cytometry; type: functional, cell-based
[34] = Induction of apoptosis in human Bel7402 cells assessed as upregulation of Bax expression at 1 to 3 uM after 72 hrs by Western blot analysis; type: functional, cell-based; conditions: Bel-7402
Method in brief: (§3)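 Bel-7402 cells exposed to different doses for 72 h, lysed, and protein content determined. Lysates separated on 10% SDS-PAGE and transferred to nitrocellulose. Membranes probed with monoclonal primary antibodies, then HRP-conjugated secondary antibodies, with ECL detection.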

[35] = system: Bel-7402; test: Induction of apoptosis in human Bel7402 cells assessed as increase in caspase-3 expression at 1 to 3 uM after 72 hrs by Western blot analysis; type: functional, cell-based; method in brief: as §3
[36] = system: Bel-7402; test: Induction of apoptosis in human Bel7402 cells assessed as increase in caspase-8 expression at 1 to 3 uM after 72 hrs by Western blot analysis; type: functional, cell-based; method in brief: as §3
[37] = system: Bel-7402; test: Induction of apoptosis in human Bel7402 cells assessed as increase in caspase-9 expression at 1 to 3 uM after 72 hrs by Western blot analysis; type: functional, cell-based; method in brief: as §3
[38] = Induction of apoptosis in human Bel7402 cells assessed as upregulation of FAS protein expression at 1 to 3 uM after 72 hrs by Western blot analysis; type: functional, cell-based; conditions: Bel-7402; method in brief: as §3
[39] = system: Bel-7402; test: Induction of apoptosis in human Bel7402 cells assessed as increase in cytochrome-C level at 1 to 3 uM after 72 hrs by Western blot analysis; type: functional, cell-based; method in brief: as §3
[40] = system: Bel-7402; test: Induction of apoptosis in human Bel7402 cells assessed as down regulation of Bcl-2 expression at 1 to 3 uM after 72 hrs by Western blot analysis; type: functional, cell-based; method in brief: as §3

CN1c2ccccc2C(=O)N2CCc3c(n(CCCOc4no[n+]([O-])c4S(=O)(=O)c4ccccc4)c4ccccc34)C21 (stereo not given)
Activity [1]: 83.6 µM | Activity [2]: 83.1 µM | Activity [3]: 16.4 µM | IC50 [4]: 0.08 µM | IC50 [5]: 5.85 µM | IC50 [6]: 6.21 µM | IC50 [7]: 2.35 µM

CN1c2ccccc2C(=O)N2CCc3c(n(CCCCCCOc4no[n+]([O-])c4S(=O)(=O)c4ccccc4)c4ccccc34)C21 (stereo not given)
Activity [1]: 87.3 µM | Activity [2]: 82.2 µM | Activity [3]: 26 µM | IC50 [4]: 0.07 µM | IC50 [5]: 2.31 µM | IC50 [6]: 2.1 µM | IC50 [7]: > 100 µM | Activity [8]: 44.9% | Activity [9]: 42.6% | Activity [10]: 42.6% | Activity [11]: 39.3% | Activity [12]: 47.3% | Activity [13]: 51.5% | Activity [14]: 15.7% | Activity [15]: 10% | Activity [16]: 5.9% | Activity [17]: 13.5% | Activity [18]: 77.63% | Activity [19]: 58.88% | Activity [20]: 40.74% | Activity [21]: 15.92% | Activity [22]: 20.98% | Activity [23]: 24.37% | Activity [24]: 3.71% | Activity [25]: 15.4% | Activity [26]: 28.2% | Activity [27]: 2.73% | Activity [28]: 4.74% | Activity [29]: 6.69% | Activity [30]: Dose-dependent effect | Activity [31]: 26.57% | Activity [32]: 44.37% | Activity [33]: Dose-dependent effect | Activity [34]: Active | Activity [35]: Active | Activity [36]: Active | Activity [37]: Active | Activity [38]: Active | Activity [39]: Active | Activity [40]: Active

CN1c2ccccc2C(=O)N2CCc3c(n(CCCOC(=O)CCC(=O)OCCOc4no[n+]([O-])c4S(=O)(=O)c4ccccc4)c4ccccc34)C21 (stereo not given)
Activity [1]: 97.6 µM | Activity [2]: 97 µM | Activity [3]: 18 µM | IC50 [4]: 0.06 µM | IC50 [5]: 5.32 µM | IC50 [6]: 4.65 µM | IC50 [7]: 6.38 µM

CN1c2ccccc2C(=O)N2CCc3c(n(CCOC(=O)CCC(=O)OCCOc4no[n+]([O-])c4S(=O)(=O)c4ccccc4)c4ccccc34)C21 (stereo not given)
Activity [1]: 93.5 µM | Activity [2]: 88.7 µM | Activity [3]: 6.59 µM | IC50 [4]: 0.02 µM | IC50 [5]: 3.04 µM | IC50 [6]: 1.54 µM | IC50 [7]: 17.1 µM

O=C(O)CCC(=O)OCCOc1no[n+]([O-])c1S(=O)(=O)c1ccccc1
IC50 [4]: 18 µM | IC50 [5]: 27.9 µM | IC50 [6]: 21.4 µM | IC50 [7]: 38.7 µM

— ChEMBL document CHEMBL3808293, “Antiproliferative activity and apoptosis inducing effects of nitric oxide donating derivatives of evodiamine” (Bioorg Med Chem, 2016)
